Data taken from ChEMBL document CHEMBL3400013, “Synthesis and biological activity evaluation of hydrazone derivatives based on a Tröger's base skeleton” (Bioorg Med Chem, 2015).
Calls of active or inactive are those of the source.

What was measured:
[1] = test system: Candida tropicalis; assay: Antifungal activity against Candida tropicalis up to 200 uM after 24 to 48 hrs by broth microdilution method; type: functional, organism-based
[2] = test system: A549; assay: Cytostatic activity against human A549 cells after 72 hrs by MTT assay; type: functional, cell-based; details: A549, 72 h
Method in brief: (§1)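 Cells were seeded at 25,000–30,000 per well and pre-incubated for 24 h at 37°C in 5% CO2. Four-fold compound dilutions were added in duplicate and incubated for 72 h. MTT was added for 1–4 h, and formazan was dissolved in 10% aq SDS (pH 5.5) overnight at 37°C. OD was read at 540 nm. IC50 came from dose-response curves, mean ± SD of eight independent experiments.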

[3] = test system: K562; assay: Cytostatic activity against human K562 cells after 72 hrs by MTT assay; type: functional, cell-based; details: K562, 72 h; method in brief: as §1
[4] = test system: BJ; assay: Selectivity index, ratio of IC50 for human BJ cells to IC50 for human K562-TAX cells; type: functional
[5] = Metal chelating activity of the compound assessed as formation of Mg2+ complex by UV-vis spectrometry; type: physicochemical
[6] = test system: CEM-DNR; assay: Selectivity index, ratio of IC50 for human MRC5 cells to IC50 for human CEM-DNR cells; type: functional
[7] = test system: Pichia kudriavzevii; assay: Antifungal activity against Candida crusei up to 200 uM after 24 to 48 hrs by broth microdilution method; type: functional, organism-based
[8] = test system: Escherichia coli; assay: Antimicrobial activity against Escherichia coli CCM 3954 up to 200 uM after 24 to 48 hrs by broth microdilution method; type: functional, organism-based
[9] = Metal chelating activity of the compound assessed as formation of Cr3+ complex by UV-vis spectrometry; type: physicochemical
[10] = test system: BJ; assay: Selectivity index, ratio of IC50 for human BJ cells to IC50 for human CCRF-CEM cells; type: functional; details: pooled result: one value given for 2 cell lines, strains, targets or settings
[11] = test system: CCRF-CEM; assay: Cytostatic activity against human CCRF-CEM cells after 72 hrs by MTT assay; type: functional, cell-based; method in brief: as §1
[12] = test system: Staphylococcus aureus; assay: Antimicrobial activity against methicillin-resistant Staphylococcus aureus MRSA 4591 up to 200 uM after 24 to 48 hrs by broth microdilution method; type: functional, organism-based
[13] = Metal chelating activity of the compound assessed as formation of Cu2+ complex by UV-vis spectrometry; type: physicochemical
[14] = test system: HCT-116; assay: Selectivity index, ratio of IC50 for human MRC5 cells to IC50 for human p53-/- HCT116 cells; type: functional
[15] = Metal chelating activity of the compound assessed as formation of Co2+ complex by UV-vis spectrometry; type: physicochemical
[16] = test system: MRC5; assay: Cytostatic activity against human MRC5 cells after 72 hrs by MTT assay; type: ADME, cell-based; details: MRC5, 72 h; method in brief: as §1
[17] = test system: Pseudomonas aeruginosa; assay: Antimicrobial activity against multidrug-resistant Pseudomonas aeruginosa A/16575 up to 200 uM after 24 to 48 hrs by broth microdilution method; type: functional, organism-based
[18] = test system: A549; assay: Selectivity index, ratio of IC50 for human BJ cells to IC50 for human A549 cells; type: functional
[19] = test system: BJ; assay: Selectivity index, ratio of IC50 for human BJ cells to IC50 for human HCT116 cells; type: functional
[20] = test system: Nucleic Acid; assay: Binding affinity to DNA (unknown origin) assessed as DNA intercalation by UV-visible spectrophotometry in presence of Fe3+; type: nucleic-acid assay
[21] = test system: BJ; assay: Cytostatic activity against human BJ cells after 72 hrs by MTT assay; type: ADME, cell-based; method in brief: as §1
[22] = test system: Nucleic Acid; assay: Binding affinity to DNA (unknown origin) assessed as DNA intercalation by UV-visible spectrophotometry in presence of Co2+; type: nucleic-acid assay
[23] = test system: Staphylococcus haemolyticus; assay: Antimicrobial activity against methicillin-resistant Staphylococcus haemolyticus A1/16568 up to 200 uM after 24 to 48 hrs by broth microdilution method; type: functional, organism-based
[24] = test system: K562; assay: Selectivity index, ratio of IC50 for human MRC5 cells to IC50 for human K562 cells; type: functional
[25] = Metal chelating activity of the compound assessed as formation of Fe2+ complex by UV-vis spectrometry; type: physicochemical
[26] = test system: MRC5; assay: Selectivity index, ratio of IC50 for human MRC5 cells to IC50 for human K562-TAX cells; type: functional
[27] = test system: Nucleic Acid; assay: Binding affinity to DNA (unknown origin) assessed as DNA intercalation by UV-visible spectrophotometry in presence of Ni2+; type: nucleic-acid assay
[28] = test system: Candida albicans; assay: Antifungal activity against Candida albicans up to 200 uM after 24 to 48 hrs by broth microdilution method; type: functional, organism-based
[29] = Cytostatic activity against human K562-TAX cells after 72 hrs by MTT assay; type: functional, cell-based; method in brief: as §1
[30] = test system: Staphylococcus aureus; assay: Antimicrobial activity against Staphylococcus aureus CCM 3953 up to 200 uM after 24 to 48 hrs by broth microdilution method; type: functional, organism-based
[31] = test system: BJ; assay: Selectivity index, ratio of IC50 for human BJ cells to IC50 for human CEM-DNR cells; type: functional
[32] = Cytostatic activity against human CEM-DNR cells after 72 hrs by MTT assay; type: functional, cell-based; method in brief: as §1
[33] = Metal chelating activity of the compound assessed as formation of Zn2+ complex by UV-vis spectrometry; type: physicochemical
[34] = test system: Nucleic Acid; assay: Binding affinity to DNA (unknown origin) assessed as DNA intercalation by UV-visible spectrophotometry in presence of Cu2+; type: nucleic-acid assay
[35] = test system: Candida parapsilosis; assay: Antifungal activity against Candida parapsilosis up to 200 uM after 24 to 48 hrs by broth microdilution method; type: functional, organism-based
[36] = Metal chelating activity of the compound assessed as formation of Ca2+ complex by UV-vis spectrometry; type: physicochemical
[37] = test system: Pseudomonas aeruginosa; assay: Antimicrobial activity against Pseudomonas aeruginosa CCM 395 up to 200 uM after 24 to 48 hrs by broth microdilution method; type: functional, organism-based
[38] = test system: Enterococcus faecalis; assay: Antimicrobial activity against Enterococcus faecalis CCM 4224 up to 200 uM after 24 to 48 hrs by broth microdilution method; type: functional, organism-based
[39] = Cytostatic activity against human HCT116 cells after 72 hrs by MTT assay; type: functional, cell-based; details: HCT-116, 72 h; method in brief: as §1
[40] = test system: Nucleic Acid; assay: Binding affinity to DNA (unknown origin) assessed as DNA intercalation by UV-visible spectrophotometry; type: nucleic-acid assay
[41] = Metal chelating activity of the compound assessed as formation of Ni2+ complex by UV-vis spectrometry; type: physicochemical
[42] = test system: BJ; assay: Selectivity index, ratio of IC50 for human BJ cells to IC50 for human p53-/- HCT116 cells; type: functional
[43] = Cytostatic activity against human p53-/- HCT116 cells after 72 hrs by MTT assay; type: functional, cell-based; details: HCT-116, 72 h; method in brief: as §1
[44] = test system: Escherichia coli; assay: Antimicrobial activity against multidrug-resistant Escherichia coli C/16702 up to 200 uM after 24 to 48 hrs by broth microdilution method; type: functional, organism-based
[45] = test system: Nucleic Acid; assay: Binding affinity to DNA (unknown origin) assessed as DNA intercalation by UV-visible spectrophotometry in presence of Zn2+; type: nucleic-acid assay
[46] = test system: BJ; assay: Selectivity index, ratio of IC50 for human BJ cells to IC50 for human K562 cells; type: functional
[47] = test system: A549; assay: Selectivity index, ratio of IC50 for human MRC5 cells to IC50 for human A549 cells; type: functional
[48] = Metal chelating activity of the compound assessed as formation of Fe3+ complex by UV-vis spectrometry; type: physicochemical
[49] = test system: HCT-116; assay: Selectivity index, ratio of IC50 for human MRC5 cells to IC50 for human HCT116 cells; type: functional
[50] = Metal chelating activity of the compound assessed as formation of Mn2+ complex by UV-vis spectrometry; type: physicochemical

O=C(N/N=C/c1cc([N+](=O)[O-])ccc1O)c1ccc2c3c(ccc2c1)N1Cc2c(ccc4cc(C(=O)N/N=C/c5cc([N+](=O)[O-])ccc5O)ccc24)N(C3)C1
0.9: Ratio IC50 [4] | Ratio IC50 [6] | Ratio IC50 [10] | Ratio IC50 [14] | Ratio IC50 [18] | Ratio IC50 [19] | Ratio IC50 [24] | Ratio IC50 [26] | Ratio IC50 [31] | Ratio IC50 [42] | Ratio IC50 [46] | Ratio IC50 [47] | Ratio IC50 [49]
Not Active: Activity [5] | Activity [9] | Activity [25] | Activity [36] | Activity [50]
> 100 µM: IC50 [2] | IC50 [3] | IC50 [11] | IC50 [21] | IC50 [29] | IC50 [32] | IC50 [39] | IC50 [43]
inactive: Activity [1] | Activity [7] | Activity [8] | Activity [12] | Activity [17] | Activity [23] | Activity [28] | Activity [30] | Activity [35] | Activity [37] | Activity [38] | Activity [40] | Activity [44]
active: Activity [20] | Activity [22] | Activity [27] | Activity [34] | Activity [45]
88.8 µM: IC50 [16]
Active: Activity [13] | Activity [15] | Activity [33] | Activity [41] | Activity [48]

COc1cccnc1/C=N/NC(=O)c1ccc2c3c(ccc2c1)N1Cc2c(ccc4cc(C(=O)N/N=C/c5ncccc5OC)ccc24)N(C3)C1
inactive: Activity [1] | Activity [7] | Activity [8] | Activity [12] | Activity [17] | Activity [23] | Activity [28] | Activity [30] | Activity [35] | Activity [37] | Activity [38] | Activity [40] | Activity [44]
6.71 µM: IC50 [32]
> 100 µM: IC50 [2] | IC50 [16] | IC50 [21] | IC50 [43]
1: Ratio IC50 [14] | Ratio IC50 [18] | Ratio IC50 [42] | Ratio IC50 [47]
85.7 µM: IC50 [39]
36.6 µM: IC50 [11]
Active: Activity [13] | Activity [15] | Activity [33] | Activity [41] | Activity [48]
1.8: Ratio IC50 [24] | Ratio IC50 [46]
2.7: Ratio IC50 [10]
2.93 µM: IC50 [29]
1.2: Ratio IC50 [19] | Ratio IC50 [49]
34.1: Ratio IC50 [4] | Ratio IC50 [26]
14.9: Ratio IC50 [6] | Ratio IC50 [31]
55.6 µM: IC50 [3]
Not Active: Activity [5] | Activity [9] | Activity [25] | Activity [36] | Activity [50]
active: Activity [20] | Activity [22] | Activity [27] | Activity [34] | Activity [45]

O=C(N/N=C/c1cc(Cl)ccc1O)c1ccc2c3c(ccc2c1)N1Cc2c(ccc4cc(C(=O)N/N=C/c5cc(Cl)ccc5O)ccc24)N(C3)C1
inactive: Activity [1] | Activity [7] | Activity [8] | Activity [12] | Activity [17] | Activity [23] | Activity [28] | Activity [30] | Activity [35] | Activity [37] | Activity [38] | Activity [40] | Activity [44]
> 100 µM: IC50 [2] | IC50 [3] | IC50 [16] | IC50 [21] | IC50 [29] | IC50 [32] | IC50 [39] | IC50 [43]
active: Activity [20] | Activity [22] | Activity [27] | Activity [34] | Activity [45]
Active: Activity [13] | Activity [15] | Activity [33] | Activity [41] | Activity [48]
42.1 µM: IC50 [11]
1: Ratio IC50 [4] | Ratio IC50 [6] | Ratio IC50 [14] | Ratio IC50 [18] | Ratio IC50 [19] | Ratio IC50 [24] | Ratio IC50 [26] | Ratio IC50 [31] | Ratio IC50 [42] | Ratio IC50 [46] | Ratio IC50 [47] | Ratio IC50 [49]
Not Active: Activity [5] | Activity [9] | Activity [25] | Activity [36] | Activity [50]
2.4: Ratio IC50 [10]
